# Screens: PubChem BioAssay, Johns Hopkins Ion Channel Center
# KCNK9 inh: human KCNK9 channel inhibition; 1.2% of 310,000 active; HEK293 KCNK9, FluxOR thallium flux fluorescence; active compounds read low; B-score at 10 µM; Q9NPC2;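 active = ratio B-score over 3 SD below the library mean, with starting fluorescence within 5 SD of its mean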;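 note: negative B-score means less thallium flux so channel inhibition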
# hERG rescue: shields human hERG channel from block by proarrhythmic agents. 0.51% of 310,000 active. activation (rescue from dofetilide block), less the hit threshold, % at 10 µM. CHO-hERG, FluxOR thallium flux, dofetilide IC70 present;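 active = activation above the mean of controls blocked by dofetilide plus 5 SD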;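 note: thallium influx through hERG after potassium depolarization seen as dye fluorescence rise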
# KCNQ1 act: human KCNQ1 channel potentiation or activation | CHO-K1 KCNQ1, thallium flux FluxOR fluorescence; active compounds read high | 0.35% of 310,000 active | P51787 | B-score at 10 µM | AID 2648;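 active = fluorescence ratio B-score, a plate-corrected score, at least three library SD, with initial intensity B-score within 5 SD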
#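 Medium – assay buffer, equal DMSO in all wells · Material – CHO-K1 cell line with stable KCNQ1 potassium channel expression · Signal – kinetic FluxOR thallium fluorescence, 10-s 1-Hz baseline, 110-s post-stimulus read · Compound – single concentration per compound, DMSO matched to controls · Schedule – 37 °C overnight plating, 90-min dark dye load, 20-min compound pretreatment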
# KCNQ1 block: inhibitors of human KCNQ1 potassium channel | CHO-K1 KCNQ1, FluxOR thallium flux fluorescence; active compounds read high | B-score at 10 µM | 1.3% of 310,000 active;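 active = compounds whose thallium flux B-score, printed positive for inhibition, exceeds three library SD while starting fluorescence stays within three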;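 note: channel opened by potassium depolarization with thallium stimulus after 20 min compound exposure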
# KCNK3 block: human KCNK3 channel inhibition, primary screen. O14649. B-score at 10 µM. CHO-KCNK3 thallium flux, FluxOR fluorescence; active compounds read low. 0.84% of 340,000 active. AID 602410;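 active = B-score under library mean minus 4 SD, starting fluorescence ratio at most library mean plus 5 SD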;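 note: more negative B-score means stronger inhibition of thallium flux through KCNK3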
# Kir21 inh: Kir2.1 (mouse) channel inhibition. 0.85% of 310,000 active. AID 1672. P35561. B-score at 10 µM. HEK293-Kir2.1, FluxOR thallium flux fluorescence; active compounds read low;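 active = fluorescence ratio B-score at or below minus 3 SD of library scores, with starting-brightness B-score within 2 SD, cut at about -4.2 in these data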;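 note: channel flux triggered by added potassium and thallium sulfate stimulus; B-score of peak minus minimum fluorescence over baseline after thallium stimulus; more negative B-score means stronger Kir2.1 block with less thallium influx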
# Target sequence (P35561 whole entry, looked up): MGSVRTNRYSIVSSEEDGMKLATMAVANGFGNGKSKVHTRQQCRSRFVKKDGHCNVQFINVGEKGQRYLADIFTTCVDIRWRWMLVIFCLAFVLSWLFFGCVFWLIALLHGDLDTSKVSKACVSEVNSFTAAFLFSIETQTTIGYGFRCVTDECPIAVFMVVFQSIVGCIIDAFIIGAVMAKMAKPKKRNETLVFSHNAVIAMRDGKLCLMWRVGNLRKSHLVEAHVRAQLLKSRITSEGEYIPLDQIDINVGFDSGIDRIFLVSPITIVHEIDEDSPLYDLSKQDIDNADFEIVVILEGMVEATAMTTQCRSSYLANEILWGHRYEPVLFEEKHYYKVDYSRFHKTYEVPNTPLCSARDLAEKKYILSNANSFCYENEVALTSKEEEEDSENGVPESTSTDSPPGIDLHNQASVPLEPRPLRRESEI
# Hits are given with their value; – = inactive; · = no result given. The list is not random: actives were taken first. Their share in the collection is about 3.8%.
SMILES,KCNK9 inh,hERG rescue,KCNQ1 act,KCNQ1 block,KCNK3 block,Kir21 inh
S=c1[nH]cnc2scc(-c3ccc(Br)cc3)c12,–,14,23,–,–,–
CCOC(=O)C(Cc1ccccc1)NC(=O)CCCC(=O)c1ccccc1 (stereo not given),–,–,–,8,–,–
COc1ccc(-c2nc(=S)c3ccc4ccccc4c3[nH]2)cc1,–,63,77,–,–,–
O=C(NCCc1ccc(Cl)cc1)C1COc2ccccc2O1 (stereo not given),–,–,–,–,–,-4.7
COC(=O)c1ccc(NC(=O)c2cccc(OC)c2)cc1,–,–,–,–,–,–
Cc1ccc(/C=C/C(=O)C2C(=O)c3ccccc3C2=O)cc1,–,24.8,20,–,–,–
Cc1cccc2c1-c1sc(C(=O)Nc3cccnc3)cc1CO2,-7.2,–,–,–,–,–
CC(=O)Nc1ccc(OCC(=O)N2CCc3ccccc3C2)cc1,–,–,–,–,–,–
Cc1ccc(C2(SCC(N)C(=O)O)c3ccccc3-c3ccccc32)cc1 (stereo not given),·,·,·,·,–,·
COc1ccc(NC(=O)CN(C)C(=O)c2ccc(NS(=O)(=O)c3ccc4[nH]c(=O)[nH]c4c3)cc2)cc1,–,–,–,–,–,–
COc1ccc(C(=O)Nc2cccc3ccccc23)cc1,–,–,–,–,–,–
CC(C)c1ccc(C(C(C(=O)c2ccccc2)N2CCOCC2)N2CCOCC2)cc1 (stereo not given),·,·,·,·,–,·
Cc1ccc(NS(=O)(=O)c2ccc3c(c2)C(=O)c2ccccc2C3=O)c(C)c1,·,·,·,·,–,·
CCn1nc(C)c(/C=N/NC(=S)Nc2ccc(Cl)cc2Cl)c1C,–,4.8,–,–,–,–
Nc1ccccc1/C=C/c1ccccc1N,·,·,·,·,–,·
Cc1cc(NC(=O)CN2C(=O)NC(c3ccccc3)(c3ccc(C)c(C)c3)C2=O)no1 (stereo not given),·,·,·,·,–,·
O=C(/C=C/c1ccc(Cl)cc1)NC(=S)Nc1ccc(CN2CCOCC2)cc1,–,–,–,–,–,–
CC(C)Cn1c(=O)c(C(=O)Nc2ccncc2)c(O)c2ccccc21,–,–,–,8,–,–
CC(=O)c1nnn(-c2nc(N)nc(N(c3ccccc3)c3ccccc3)n2)c1C,–,–,–,–,–,–
Cc1ccc(S(=O)(=O)N[C@H](C(=O)Oc2ccc3c(C(F)(F)F)cc(=O)oc3c2)c2ccccc2)cc1,–,–,–,9,–,–
CCS(=O)(=O)C1=NN2C(=N)/C(=C\c3ccc(OC(=O)c4ccco4)c(Br)c3)C(=O)N=C2S1,–,–,–,–,·,-6.14
COc1cc(C(=O)NC(=S)N(CCC#N)Cc2cccnc2)cc(OC)c1OC,·,·,·,·,–,·
CC(=O)Nc1ccc(S(=O)(=O)N(C)CC(=O)OCC(=O)c2ccc[nH]2)cc1,·,·,·,·,–,·
O=c1[nH]c(/C(=N\O)c2ccccc2)no1,-7.17,–,–,–,–,–
COc1cc2c(cc1OC)CN(C(=O)c1nn(Cc3ccccc3)c(=O)c3ccccc13)CC2,·,·,·,·,-9.3,·
SMILES,KCNK9 inh,hERG rescue,KCNQ1 act,KCNQ1 block,KCNK3 block,Kir21 inh
C/C(CC(=O)Nc1cccc(F)c1)=N\NC(=O)c1ccncc1,–,–,–,–,–,–
CCOC(=O)CCCCCN(Cc1ccccc1)S(=O)(=O)c1ccc([N+](=O)[O-])cc1,–,–,–,7,–,–
CC(C)c1cccc(C(C)C)c1NC(=O)COC(=O)C1=COCCO1,–,–,–,–,–,–
CCCCn1c(N)c(N(CC(C)C)C(=O)CN2C(=O)NC3(CCC(C(C)(C)CC)CC3)C2=O)c(=O)[nH]c1=O (stereo not given),·,·,·,·,–,·
O=C(NCc1ccccc1Cl)c1nnc(CS(=O)(=O)c2ccccc2)o1,–,–,–,–,–,–
O=C(O)C/C(=C\c1cc(Br)cs1)c1nc2ccccc2o1,–,6.1,–,–,–,–
CN(CCOCCOc1ccc(Cl)cc1Br)Cc1ccccc1,–,–,–,–,–,-7.3
O=C(c1cccc(S(=O)(=O)N2CCOCC2)c1)N(CCO)Cc1ccccc1,–,–,–,–,–,–
c1ccc2oc(-c3ccn[nH]3)cc2c1,–,6.9,–,–,–,–
CCn1c(SCC(=O)NC(=O)NCc2ccco2)nc2sc(C)c(C)c2c1=O,–,9.2,12,–,–,–
Cc1ccc(-n2nc3ccc(N)cc3n2)cc1Cl,–,–,–,–,–,–
CC(C)Cn1c(O)c(N=NC(=O)c2cccc(S(=O)(=O)N3CCCCC3)c2)c2ccccc21,-7.9,–,–,–,–,–
CCN(Cc1cccs1)C(=O)CN1CCN(S(=O)(=O)c2ccc3c(c2)OCCCO3)CC1,·,·,·,·,–,·
CCN(CC(=O)Nc1cc(Cl)ccc1C)c1ncnc2sc(C)c(C)c12,-6.62,–,–,–,–,–
Cc1ccc(S(=O)(=O)NCc2ccc(C(=O)NCCCN3CCC(Cc4ccccc4)CC3)cc2)cc1,–,–,–,6,–,–
COc1ccc(C2C(C(C)=O)=C(C)N=c3s/c(=C\c4cc(C)n(C)c4C)c(=O)n32)c(OC)c1 (stereo not given),–,–,–,9,–,–
COc1ccc(C(=O)NC(=S)NCCc2ccccc2)cc1,–,–,–,–,–,–
COc1cc(Cl)c(C)cc1NC(=O)CSc1ccc(C)cc1,–,–,–,–,–,–
OC(CNC1CCCc2ccccc21)COc1c(Cl)cccc1Cl (stereo not given),–,–,–,–,–,-8.86
Cc1nn(-c2ccccc2)nc1C(=O)NNC(=O)c1cccc2ccccc12,–,–,15,–,–,–
CC(C(=O)N1CCCC1)N1CCN(c2ccccc2O)CC1 (stereo not given),–,11.2,–,–,–,–
CN(Cc1ccccc1)C(=S)NC(=O)c1ccc(-c2ccccc2)cc1,–,–,–,–,–,–
CC(OC(=O)c1ccc(Br)o1)C(=O)NCC1CCCCC1 (stereo not given),·,·,·,·,–,·
COc1ccccc1CNC(=O)CN1C(=O)NC2(CCCc3sccc32)C1=O (stereo not given),·,·,·,·,–,·
Cc1ccc(NC(=O)CCSc2nnc(Cc3ccccc3)o2)cc1,–,–,–,–,–,–
O=C(COc1ccccc1)NC(=S)N1CCc2ccccc21,–,4.9,10,–,–,–
COc1ccc(CN(C)C(c2ccccc2)c2nnnn2-c2ccccc2C)c(OC)c1C (stereo not given),-7.9,–,–,–,–,–
CNC(=S)/N=C/NOCc1ccc(Cl)cc1Cl,–,–,–,8,–,–
NS(=O)(=O)c1ccc(NC(=S)N2CCN(C(=O)C3CCCO3)CC2)cc1 (stereo not given),–,–,–,–,–,–
COc1ccc(N2CCN(C(=O)CSc3ccc([N+](=O)[O-])cc3)CC2)cc1,–,–,–,8,–,–
